Experiments:
Assay type in all cases: functional
Cavia porcellus [1] = assay: Skin test reactivity (intensity of erythema and edema) was measured in guinea pig sensitized to poison ivy urushiol by Draize method
How it was run: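 Urushiol-sensitized guinea pigs (1 mg in 0.15 mL acetone, dorsal neck) received eliciting doses in acetone on abdominal skin. Erythema and edema were scored 0–4 by Draize at 24, 48 and 72 h and averaged per group. Irritancy was tested with similar doses on nonsensitized animals.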

Cavia porcellus [2] = species: Cavia porcellus; assay: The dose which shows the cross-reactivity with guinea pig sensitized to poison ivy urushiol
How it was run: (§1)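 Guinea pigs sensitized topically with 1 mg purified poison ivy urushiol in 0.15 mL acetone on dorsal neck skin (about 10 cm2). Sensitivity was checked with 2 μg PDC in acetone on shaven abdominal skin. Test compounds (10 and 30 μg in acetone) went on abdominal sites. Animals counted positive for erythema/edema at 24, 48 and 72 h, alongside urushiol controls.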

Cavia porcellus [3] = species: Cavia porcellus; assay: Allergenic cross-reactivity was expressed as number of guinea pig with a positive skin reaction versus number tested upon sensitizing them to poison ivy urushiol; 7/7; how it was run: as §1
Cavia porcellus [4] = species: Cavia porcellus; assay: Allergenic cross-reactivity was expressed as number of guinea pig with a positive skin reaction versus number tested upon sensitizing them to poison ivy urushiol; 0/15; how it was run: as §1
Cavia porcellus [5] = species: Cavia porcellus; assay: Allergenic cross-reactivity was expressed as number of guinea pig with a positive skin reaction versus number tested upon sensitizing them to poison ivy urushiol; 5/9; how it was run: as §1
Cavia porcellus [6] = species: Cavia porcellus; assay: Allergenic cross-reactivity was expressed as number of guinea pig with a positive skin reaction versus number tested upon sensitizing them to poison ivy urushiol; 0/8; how it was run: as §1
Cavia porcellus [7] = species: Cavia porcellus; assay: Allergenic cross-reactivity was expressed as number of guinea pig with a positive skin reaction versus number tested upon sensitizing them to poison ivy urushiol; 0/7; how it was run: as §1
Cavia porcellus [8] = species: Cavia porcellus; assay: Allergenic cross-reactivity was expressed as number of guinea pig with a positive skin reaction versus number tested upon sensitizing them to poison ivy urushiol; 2/9; how it was run: as §1

Structure (SMILES)	Activity (Cavia porcellus [1])	Dose (Cavia porcellus [2]) [µg]	Activity (Cavia porcellus [3])	Activity (Cavia porcellus [4])	Activity (Cavia porcellus [5])	Activity (Cavia porcellus [6])	Activity (Cavia porcellus [7])	Activity (Cavia porcellus [8])
CCCCCCCCCCCCCCCCCc1cccc(O)c1N	2.9	10	7					
CCCCCCCCCCCCCCCc1cc(O)ccc1O	0	1		0				
CCCCCCCCCCCCCCCc1cc(O)cc(O)c1 [CARDOL]	0.6	30			5			
CCCCCCCCCCCCCCc1c(O)cccc1O	0	10				0		
CCCCCCCCCCCCCCCc1cccc(O)c1N	2.9	10	7					
CCCCCCCCCCCCCCCc1cccc(NS(C)(=O)=O)c1O	0	10					0	
CCCCCCCCCCCCCCCc1cccc(O)c1NS(C)(=O)=O	0	10					0	
CCCCCCCCCCCCCCCc1ccc(O)c(O)c1	0.1	1						2
CCCCCCCCCCCCCc1cccc(O)c1NS(C)(=O)=O	0	10					0	
CCCCCCCCCCCCCc1cccc(O)c1N	2.9	10	7					
CCCCCCCCCCCCCCCCCc1cccc(O)c1NS(C)(=O)=O	0	10					0	
CCCCCCCCCCCCCCCc1cccc(N)c1O	2.4	10	7					
CCCCCCCCCCCCCCCc1ccc(O)cc1O	0	30		0				
